# From PubChem
# DDE Tn7 FP inh = inhibitors of Tn7 peptide binding to fibrin DD(E), primary screen, biochemical, fluorescence polarization, human fibrin, Tn7 probe. Fibrinogen beta chain (Homo sapiens), P02675. FP displacement of FITC-Tn7 peptide from fibrin DD(E); 0% = median of compound wells per plate. inhibition, % at 8.3 µM. 370,000 compounds, 0.13% hits. AID 720508, 2013;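 active = inhibition above the mean of compounds falling within the control limits plus 3 SD of them, cut at about 14% in these data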;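 note: 0% = plate median of compound wells and 100% = 10 µM Aha-Tn7 peptide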
#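 System: human fibrin DD(E); quantity: Fibrin-DD(E) at 2 µM final; also added: fluorescent Tn7 probe at 0.1 µM; compound dosing: single nominal test concentration of 8.3 µM per compound; schedule: 10 min preincubation, 3 h with tracer, room temperature; detection: fluorescence polarization of the labelled Tn7 tracer; repeats: one replicate per compound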
# DDE Tn6 FP inh = inhibitors of Tn6 peptide binding to fibrin DD(E), primary screen, biochemical, fluorescence polarization, human fibrin, Tn6 probe | Fibrinogen beta chain (Homo sapiens), P02675 | Fibrin DD(E) TRITC-Tn6 fluorescence polarization displacement | inhibition, % at 8.3 µM | 370,000 compounds, 0.21% hits | AID 720509, 2013;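 active = inhibition above a per-campaign cutoff: mean of compounds within control limits plus 3 SD, cut at about 15% in these data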;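 note: 0% = median of all compound wells on the plate and 100% = blocking peptide control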
# PLCg1 inh = PLC-gamma1 enzyme inhibitors, primary screen, biochemical, fluorescence, purified enzyme; 1-phosphatidylinositol 4,5-bisphosphate phosphodiesterase gamma-1 (Homo sapiens), P19174; 370,000 compounds, 0.84% hits; fluorogenic substrate; inhibition, % at 12.2 µM; in the data active = inhibition above about 9.5%
# FID counter = compounds displacing fluorescent DNA intercalator, primary screen, artefact control for HCV NS3 helicase inhibitor project, biochemical, FID fluorescence; inhibition, % at 7.9 µM; DNA fluorescent intercalator displacement; AID 1845, 2009; 290,000 compounds, 0.17% hits; in the data active = inhibition above about 37%;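 note: 0% = vehicle and 100% = reference compound; higher means more ethidium bromide displaced from hairpin DNA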
# PLCb3 inh = human PLC-beta3 inhibitors, primary screen, biochemical, fluorescence. 370,000 compounds, 0.18% hits. 1-phosphatidylinositol 4,5-bisphosphate phosphodiesterase beta-3 (Homo sapiens), Q01970. inhibition, % at 12.2 µM. Purified PLC-beta3, fluorogenic substrate; in the data active = inhibition above about 11%;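 note: 0% = median of compound wells on plate and 100% = full blocker control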
# DDE Tn6 FP ctr = DD(E)-Tn6 binding inhibition, counter-screen; Fibrin DD(E), TRITC-Tn6 fluorescence polarization displacement; 0% = median of compound wells, not DMSO; shares compounds with DDE Tn6 FP inh; inhibition, % at 8.3 µM; 680 compounds, 2% hits; AID 720621;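 active = inhibition above the mean of test compounds lying between the control limits plus 3 SD of those, cut at about 14% in these data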;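 note: 0% = median of compound wells and 100% = wells with Aha-Tn7 blocking peptide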
# Tn6 DDE conf = inhibitors of Tn6 peptide binding to fibrin DD(E), confirmation, biochemical, fluorescence polarization, human fibrin, Tn6 probe; 680 compounds, 10% hits; inhibition, % at 8.3 µM; shares compounds with DDE Tn6 FP inh; FP displacement of TRITC-Tn6 peptide from DD(E); 0% = per-plate median of test wells; AID 720631, 2013;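 active = inhibition above the mean of compounds lying within the control limits plus 3 SD, cut at about 16% in these data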;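 note: 100% = high control wells holding a competing inhibitor peptide at 10 µM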
# * marks the source's active call; other numbers are inactive results; i = inactive; . = no result shown. Hits are enriched below; roughly 1.4% of the tested compounds scored in any of these assays.
SMILES,DDE Tn7 FP inh,DDE Tn6 FP inh,PLCg1 inh,FID counter,PLCb3 inh,DDE Tn6 FP ctr,Tn6 DDE conf
CN(C)N1C(N)=C(C#N)C(c2ccc3c(c2)OCO3)C2=C1CCCC2=O (configuration not stated),6,15*,-3,-8,-4,0,-3
CC(=O)c1ccc(NC(=O)C2CC(=O)N(Cc3ccccc3)C2)cc1 (configuration not stated),6,16*,1,-7,5,-2,-3
COc1ccc2c(c1)C(C)(Cc1ccc(C(=O)c3ccccc3)cc1)C(=O)N2 (configuration not stated),4,-12,1,.,3,.,.
CC[C@]12c3[nH]c4ccc(Cl)cc4c3CCN1C(=O)[C@@H](CC(=O)NC(C)(C)C)C[C@@H]2C(=O)N1CCN(C(=O)c2ccco2)CC1,6,16*,-2,.,-1,8,6
COc1ccc(NC(=O)Cn2c(=O)cnc3ccccc32)cc1S(=O)(=O)N1CCCCC1,-3,27*,2,.,0,4,3
CN1C(=O)[C@H]2[C@@H](c3ccc(C(F)(F)F)cc3)N[C@]3(CCCN(CC4CCCCC4)C3=O)[C@H]2C1=O,1,16*,-2,.,3,4,3
CCN1C=C(C(=O)OC)C(c2cccc(OC)c2OC)C(C(=O)OC)=C1,12,17*,i,-10,i,4,1
CC(=O)Nc1c(-c2ccccc2Cl)c(=O)c2ccccc2n1C,-3,-5,7,6,-5,.,.
O=C(NCc1ccncc1)[C@@H]1CCCN1C(=O)[C@@H]1CCCN1C(=O)c1ccccc1Cl,0,7,2,.,3,.,.
Cc1ccc(NC(=O)COC(=O)CN2C(=O)C3CCCCC3C2=O)cc1S(=O)(=O)N1CCOCC1 (configuration not stated),-3,2,2,-14,-2,.,.
CCCC(NC(=O)CNC(=O)C(C)(C)C)C(=O)O (configuration not stated),3,16*,0,7,-2,3,2
COC(=O)[C@]12C=CCN1[C@@H](c1ccc(Cl)cc1)c1c(c3ccccc3n1S(=O)(=O)c1ccc(C)cc1)C2,-7,28*,-67,.,-60,2,3
C=CC[C@H](CC(=O)N(CCO)Cc1ccccc1)C(=O)N[C@@H](COC(=O)[C@H](CC=C)CC(=O)OC(C)(C)C)Cc1c[nH]c2ccccc12,-1,-4,-3,.,3,.,.
O=C(NCCc1ccccc1)OCc1cn(Cc2ccc(F)cc2F)nn1,-2,3,-2,.,-4,.,.
CCC(CO)N=CC1=C(O)CC(C)(C)CC1=O (configuration not stated),4,-10,1,-1,9,.,.
CCN1CCN(c2cc(C)c3cc(NC(=S)NCCCN4CCc5ccccc5C4)ccc3n2)CC1,-7,1,-53,32,-86,.,.
CCC(CC)C(=O)Nc1cccc(C(=O)Nc2ccc(S(=O)(=O)Nc3ccc(C)cc3)cc2)c1,-3,19*,-2,-7,-4,-2,-8
CCn1c(SCc2ccccc2Cl)nc2nc3c(cc2c1=O)CCCC3,-3,-5,1,0,-1,.,.
O=C1CC(Nc2ccc(N3CCOCC3)cc2)C(=O)N1c1ccccc1 (configuration not stated),.,.,.,-18,.,.,.
Cn1c(N)c(S(=O)(=O)N2CCN(c3cccc(Cl)c3)CC2)c(=O)n(C)c1=O,5,16*,-6,-15,-13,4,2
O=C(Nc1ccncc1)c1cc(C2CCCCN2C(=O)CCc2ccccc2)on1 (configuration not stated),-3,15*,-2,.,1,4,-1
COc1ccc(-c2ccc([C@H]3[C@H]4C=CC[C@@H](C)[C@@H]4C(=O)N3Cc3ccccc3)c(F)c2)cc1,6,8,2,.,0,.,.
CCN(CC(=O)NC1CCCC1)S(=O)(=O)c1ccc(Br)cc1,-3,16*,-3,-21,-6,5,-2
CS(=O)(=O)c1cccc(C(=O)NC(c2ccccc2)c2ccccc2)c1,-2,-1,0,-15,-1,.,.
Cc1ccc(Cl)cc1NC1=C/C(=N\S(=O)(=O)c2cccs2)c2ccccc2C1=O,-2,53*,3,3,2,8,6
SMILES,DDE Tn7 FP inh,DDE Tn6 FP inh,PLCg1 inh,FID counter,PLCb3 inh,DDE Tn6 FP ctr,Tn6 DDE conf
CSc1ccc(CN(C)C(=O)CN2C(=O)NC3(CCCC3)C2=O)cc1,7,-5,2,.,-9,.,.
CC(Oc1ccc2c(c1)c1ccnc3c4ccccc4c(=O)n2c13)C(=O)NCCN1CCOCC1 (configuration not stated),-1,36*,i,12,i,4,8
COC(=O)c1cc(C(=O)OCC(=O)NC2CCCCCCC2)cc([N+](=O)[O-])c1,4,17*,0,.,-2,9,5
COc1cccc(NC(=O)CN2C(=O)NC3(CCCCCC3)C2=O)c1,5,15*,8,.,-2,5,-1
Cn1c(=O)[nH]c(=O)c2c1nc(NCCCn1ccnc1)n2Cc1ccc(F)cc1,7,15*,0,2,1,4,1
O=C(/C=C/Nc1ccc(F)cc1F)c1ccco1,-2,-1,-10,1,-9,.,.
COc1ccc(Cl)cc1C(=O)OCC(=O)Nc1cccnc1Cl,4,8,-2,.,-8,.,.
C/C(CC(=O)NCc1ccc(Cl)cc1)=N\NC(=O)c1ccccc1F,7,16*,-3,-14,-2,-4,-14
CCCNC(=O)c1noc2c1CCc1cc(OC)ccc1-2,7,10,0,-8,-8,.,.
O=C(NNc1ccc([N+](=O)[O-])cc1[N+](=O)[O-])c1ccco1,.,.,.,5,.,.,.
Cc1cc(=O)oc2cc(OCC(=O)NC3CCCC3)ccc12,4,-6,-2,-12,-7,.,.
COc1ccc(Cl)cc1NC(=O)COC(=O)CCNC(C)=O,6,17*,0,5,2,9,5
Cc1cc(C(=O)Nc2ccc(S(=O)(=O)N3CCCC3)cc2)cs1,1,16*,0,-10,-1,-5,-11
O=C1CC(Nc2ccc(N3CCOCC3)cc2)C(=O)N1Cc1ccccc1 (configuration not stated),4,20*,-12,-35,-25,2,0
